Converted amounts (≈) assume the structure as drawn. The source made the active and inactive calls. No cut-off for these calls is given here.
Key:
Escherichia coli [1] = experiment: Antibacterial activity against Escherichia coli ATCC 27856 assessed as inhibition of bacterial growth after 18 hrs by liquid microdilution method; assay type: functional
How it was run: (§1)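 Liquid microdilution. Overnight 37 °C cultures, E. coli ATCC 27856 in LB and S. aureus ATCC 29213 in TSB, diluted 1:1000 in the same medium and exposed to compound. Growth was taken from OD600 before and after 18 h at 37 °C. MIC50 is the read-out. Triplicate, normalized to an internal vehicle control.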

Staphylococcus aureus [2] = experiment: Ratio of MIC50 for Staphylococcus aureus ATCC 29213 in absence of 50% bovine serum to MIC50 for Staphylococcus aureus ATCC29213 in presence of 50% bovine serum; assay type: functional
How it was run: (§2)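 S. aureus ATCC 29213 overnight culture (37 °C) diluted 1:1000 in 50% bovine serum/broth and run by liquid microdilution. Growth was taken from OD600 change over 18 h at 37 °C to give MIC50, in triplicate against a vehicle control. The enhancement ratio is MIC50 without serum divided by MIC50 with serum.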

[3] = Inhibition of ribosome nascent peptide exit tunnel in Escherichia coli S30 extract assessed as inhibition of prokaryotic translation in presence of amino acids incubated for 20 mins by luciferase reporter gene assay
How it was run: (§3)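 E. coli S30 cell-free extract with all amino acids, preincubated with compound for 20 min at room temperature. Luciferase control template added, translation run 60 min at 37 °C, then stopped by 5 min on ice. Luminescence was read after luciferin addition. IC50 from nonlinear fit, triplicate, normalized to vehicle control.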

[4] = Binding affinity to ribosome nascent peptide exit tunnel in rabbit reticulocyte extract assessed as inhibition of eukaryotic translation in presence of amino acids incubated for 20 mins by luciferase reporter gene assay; design: species or system Oryctolagus cuniculus
How it was run: as §3, with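 “Nuclease-treated rabbit reticulocyte lysate” for “E. coli S30 cell-free extract”, “90” for “60”, “30” for “37”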

Staphylococcus aureus [5] = experiment: Antibacterial activity against Erm+ methicillin-resistant Staphylococcus aureus ATCC 33591 assessed as inhibition of bacterial growth after 18 hrs by liquid microdilution method; assay type: functional
How it was run: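 MRSA grown overnight at 37 °C in Nutrient broth, diluted 1:1000 in the same medium, then plated with the compounds. Growth was judged by comparing OD600 before and after 18 h at 37 °C. MIC50 was taken by liquid microdilution. Vancomycin was the positive control. Each compound was run in triplicate and standardized against an internal vehicle control.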

Staphylococcus aureus [6] = experiment: Antibacterial activity against Staphylococcus aureus ATCC 29213 assessed as inhibition of bacterial growth after 18 hrs by liquid microdilution method; assay type: functional; conditions: ATCC 29213, 18 h; how it was run: as §1
Staphylococcus aureus [7] = experiment: Antibacterial activity against Staphylococcus aureus ATCC 29213 assessed as inhibition of bacterial growth after 18 hrs in presence of 50% bovine serum by liquid microdilution method; assay type: functional; conditions: ATCC 29213, 18 h; how it was run: as §2
Escherichia coli [8] = experiment: Inhibition of ribosome nascent peptide exit tunnel in Escherichia coli S30 extract assessed as inhibition of prokaryotic translation in presence of amino acids incubated for 20 mins by luciferase reporter gene assay relative to azithromycin

Structure (SMILES) | MIC50 (Escherichia coli [1]) | Ratio (Staphylococcus aureus [2]) | IC50 [3] [nM] | IC50 [4] [nM] | MIC50 (Staphylococcus aureus [5]) | MIC50 (Staphylococcus aureus [6]) [µg/mL] | MIC50 (Staphylococcus aureus [7]) [µg/mL] | MIC50 (Escherichia coli [1]; ATCC 27856, 18 h) [µg/mL] | fold change (FC) (Escherichia coli [8])
CC[C@H]1OC(=O)[C@H](C)[C@@H](O[C@H]2C[C@@](C)(OC)[C@@H](O)[C@H](C)O2)[C@H](C)[C@@H](O[C@@H]2O[C@H](C)C[C@H](N(C)C)[C@H]2O)[C@](C)(O)C[C@@H](C)CN(Cc2ccc(-c3cn(CCn4ccc5cc(OC)ccc54)nn3)cc2)[C@H](C)[C@@H](O)[C@]1(C)O | inactive | 2 | 504 | > 250000 | inactive | 1.56 (≈ 1.46 µM) | 0.78 | – | –
CC[C@H]1OC(=O)[C@H](C)[C@@H](O[C@H]2C[C@@](C)(OC)[C@@H](O)[C@H](C)O2)[C@H](C)[C@@H](O[C@@H]2O[C@H](C)C[C@H](N(C)C)[C@H]2O)[C@](C)(O)C[C@@H](C)CN(Cc2ccc(-c3cn(CCn4ccc5cc([N+](=O)[O-])ccc54)nn3)cc2)[C@H](C)[C@@H](O)[C@]1(C)O | – | 4 | 442 | > 250000 | inactive | 1.56 (≈ 1.44 µM) | 0.39 | 128 (≈ 118 µM) | –
CC[C@H]1OC(=O)[C@H](C)[C@@H](O[C@H]2C[C@@](C)(OC)[C@@H](O)[C@H](C)O2)[C@H](C)[C@@H](O[C@@H]2O[C@H](C)C[C@H](N(C)C)[C@H]2O)[C@](C)(O)C[C@@H](C)CN(CCCCc2cn(CCn3ccc4ccccc43)nn2)[C@H](C)[C@@H](O)[C@]1(C)O | – | 10 | 128 | > 250000 | inactive | 1.56 (≈ 1.56 µM) | 0.16 | 64 (≈ 63.9 µM) | 2.3
CC[C@H]1OC(=O)[C@H](C)[C@@H](O[C@H]2C[C@@](C)(OC)[C@@H](O)[C@H](C)O2)[C@H](C)[C@@H](O[C@@H]2O[C@H](C)C[C@H](N(C)C)[C@H]2O)[C@](C)(O)C[C@@H](C)CN(CCCCc2cn(CCc3c[nH]c4ccc(Cl)cc34)nn2)[C@H](C)[C@@H](O)[C@]1(C)O | – | 5 | 880 | > 250000 | inactive | 0.78 (≈ 0.753 µM) | 0.16 | 32 (≈ 30.9 µM) | –
CC[C@H]1OC(=O)[C@H](C)[C@@H](O[C@H]2C[C@@](C)(OC)[C@@H](O)[C@H](C)O2)[C@H](C)[C@@H](O[C@@H]2O[C@H](C)C[C@H](N(C)C)[C@H]2O)[C@](C)(O)C[C@@H](C)CN(CCCCc2cn(CCc3c[nH]c4ccccc34)nn2)[C@H](C)[C@@H](O)[C@]1(C)O | – | 10 | 540 | > 250000 | inactive | 0.78 (≈ 0.779 µM) | 0.078 | 16 (≈ 16 µM) | –
CC[C@H]1OC(=O)[C@H](C)[C@@H](O[C@H]2C[C@@](C)(OC)[C@@H](O)[C@H](C)O2)[C@H](C)[C@@H](O[C@@H]2O[C@H](C)C[C@H](N(C)C)[C@H]2O)[C@](C)(O)C[C@@H](C)CN(Cc2ccc(-c3cn(CCc4c[nH]c5ccccc45)nn3)cc2)[C@H](C)[C@@H](O)[C@]1(C)O | inactive | 2 | 120 | > 250000 | inactive | 3.13 (≈ 3.02 µM) | 1.56 | – | –
CC[C@H]1OC(=O)[C@H](C)[C@@H](O[C@H]2C[C@@](C)(OC)[C@@H](O)[C@H](C)O2)[C@H](C)[C@@H](O[C@@H]2O[C@H](C)C[C@H](N(C)C)[C@H]2O)[C@](C)(O)C[C@@H](C)CN(CCCCc2cn(CCc3cn(C)c4ccccc34)nn2)[C@H](C)[C@@H](O)[C@]1(C)O | – | 10 | 227 | > 250000 | inactive | 1.56 (≈ 1.54 µM) | 0.16 | 128 (≈ 126 µM) | –

— ChEMBL document CHEMBL3600351, “Exploiting translational stalling peptides in an effort to extend azithromycin interaction within the prokaryotic ribosome nascent peptide exit tunnel” (Bioorg Med Chem, 2015)
